Measurements reported in ChEMBL document CHEMBL1124831, “Conjugate addition ligands of opioid antagonists. Methacrylate esters and ethers of 6 alpha- and 6 beta-naltrexol” (J Med Chem, 1990).

Legend:
[1] = target: T1, Opioid receptors; mu/kappa/delta (Homo sapiens, UniProt P41145+P41143+P35372); settings: Bos taurus; at 100 nM
Mu-type opioid receptor = Mu-type opioid receptor (Bos taurus, UniProt P79350); assay: In vitro binding affinity against Opioid receptor mu 1 from bovine caudate nucleus determined in presence of [3H]DAGO (1 nM)
Chain of Mu-type opioid receptor (P79350 whole entry): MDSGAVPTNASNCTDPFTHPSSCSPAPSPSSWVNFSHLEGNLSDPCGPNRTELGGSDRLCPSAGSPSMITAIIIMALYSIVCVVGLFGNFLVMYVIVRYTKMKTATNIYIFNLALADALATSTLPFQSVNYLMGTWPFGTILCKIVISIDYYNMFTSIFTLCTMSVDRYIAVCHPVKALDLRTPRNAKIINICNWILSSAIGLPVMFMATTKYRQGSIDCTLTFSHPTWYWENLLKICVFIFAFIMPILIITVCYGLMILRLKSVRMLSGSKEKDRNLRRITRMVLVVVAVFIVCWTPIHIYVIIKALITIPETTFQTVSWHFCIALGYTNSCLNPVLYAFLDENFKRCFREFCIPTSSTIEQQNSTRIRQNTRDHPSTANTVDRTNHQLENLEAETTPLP
In short: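 Crude bovine striatal membranes were stored at -70 °C. […] Competitor was tested at five concentrations, with nonspecific binding defined by 10 μM naloxone. Incubation was 45 min at 25 °C in 50 mM Tris-HCl or potassium phosphate, pH 7.4, with 1 mM EDTA. Read-out was GF/B filtration and scintillation counting. IC50 is from duplicates or triplicates.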

[2] = target: T1, Opioid receptors; mu/kappa/delta; settings: Bos taurus; at 100 nM; remark: listed apart in the source
[3] = target: T1, Opioid receptors; mu/kappa/delta; assay: In vitro binding affinity against Opioid receptors from bovine caudate nucleus determined in presence of [3H]- bremazocine (0.5 nM); format: protein assay, Bos taurus; settings: target entry is the homologue from another species
In short: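 Crude bovine striatal membranes were stored at -70 °C. Competitor was tested at five concentrations, with nonspecific binding defined by 10 μM naloxone. Incubation was 45 min at 25 °C in 50 mM Tris-HCl or potassium phosphate, pH 7.4, with 1 mM EDTA. Read-out was GF/B filtration and scintillation counting. IC50 is from duplicates or triplicates.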

Mus musculus = organism: Mus musculus; assay: Antagonist activity against morphine was determined […] in mice using tail flick assay; format: functional
In short: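 Mouse tail-flick test against morphine given sc, run by the Committee on Problems of Drug Dependence. The antagonist dose giving 50% blockade (AD50, mg/kg) is reported with 95% confidence limits.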

[4] = target: T1, Opioid receptors; mu/kappa/delta; settings: Bos taurus; at 20 nM
[5] = target: T1, Opioid receptors; mu/kappa/delta; assay: Irreversible inhibition of 1 nM DAGO binding against Opioid receptors from unwashed bovine caudate membrane at 10 nM in presence of NaCl; set-up: scale not given: the % may be the effect or the level left; settings: Bos taurus, target entry is the homologue from another species
[6] = target: T1, Opioid receptors; mu/kappa/delta; assay: Irreversible inhibition of 1 nM DAGO binding against Opioid receptors from protected bovine caudate membrane at 10 nM in presence of NaCl; set-up: scale not given: the % may be the effect or the level left; settings: Bos taurus, target entry is the homologue from another species
[7] = target: T1, Opioid receptors; mu/kappa/delta; settings: Bos taurus; at 20 nM; remark: listed apart in the source
[8] = target: T1, Opioid receptors; mu/kappa/delta; settings: Bos taurus; at 20 nM; remark: listed apart in the source
[9] = target: T1, Opioid receptors; mu/kappa/delta; settings: Bos taurus; at 100 nM; remark: listed apart in the source
[10] = target: T1, Opioid receptors; mu/kappa/delta; settings: Bos taurus; at 100 nM; remark: listed apart in the source
[11] = target: T1, Opioid receptors; mu/kappa/delta; settings: Bos taurus; at 100 nM; remark: listed apart in the source

T1 sequence (P35372 whole entry, looked up): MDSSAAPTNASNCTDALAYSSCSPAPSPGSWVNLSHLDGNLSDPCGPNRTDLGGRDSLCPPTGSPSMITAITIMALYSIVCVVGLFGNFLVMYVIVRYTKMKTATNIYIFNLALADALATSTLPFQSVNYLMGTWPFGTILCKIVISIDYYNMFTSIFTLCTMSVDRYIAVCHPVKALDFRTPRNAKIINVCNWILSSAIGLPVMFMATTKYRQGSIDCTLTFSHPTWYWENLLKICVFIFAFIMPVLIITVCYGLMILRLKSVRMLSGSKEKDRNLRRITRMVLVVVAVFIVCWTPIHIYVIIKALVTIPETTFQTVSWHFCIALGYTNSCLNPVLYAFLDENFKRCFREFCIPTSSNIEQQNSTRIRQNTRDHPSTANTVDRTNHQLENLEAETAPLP
T1 sequence (P41143 whole entry, looked up): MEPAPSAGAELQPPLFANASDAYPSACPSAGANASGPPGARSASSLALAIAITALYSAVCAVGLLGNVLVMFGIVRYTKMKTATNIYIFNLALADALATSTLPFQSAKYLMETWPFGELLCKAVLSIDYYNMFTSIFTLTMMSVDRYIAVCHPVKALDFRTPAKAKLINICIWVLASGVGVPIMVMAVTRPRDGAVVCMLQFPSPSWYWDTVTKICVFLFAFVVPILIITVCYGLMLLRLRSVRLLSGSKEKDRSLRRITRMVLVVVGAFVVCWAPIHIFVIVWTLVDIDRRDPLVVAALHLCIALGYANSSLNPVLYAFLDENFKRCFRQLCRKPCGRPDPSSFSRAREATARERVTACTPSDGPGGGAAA
T1 sequence (P41145 whole entry, looked up): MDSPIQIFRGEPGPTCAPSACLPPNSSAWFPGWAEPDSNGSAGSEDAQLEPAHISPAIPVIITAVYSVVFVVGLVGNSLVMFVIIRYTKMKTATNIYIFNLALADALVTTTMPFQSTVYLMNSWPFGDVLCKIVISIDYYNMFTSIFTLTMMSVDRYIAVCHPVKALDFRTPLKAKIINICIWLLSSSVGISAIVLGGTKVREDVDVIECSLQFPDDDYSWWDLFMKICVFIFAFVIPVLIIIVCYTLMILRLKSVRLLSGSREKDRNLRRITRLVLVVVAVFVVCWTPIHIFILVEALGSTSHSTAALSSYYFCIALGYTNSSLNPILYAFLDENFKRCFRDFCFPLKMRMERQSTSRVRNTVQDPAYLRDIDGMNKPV

Row | SMILES | Control [1] [%] | IC50 (Mu-type opioid receptor) [nM] | Control [2] [%] | IC50 [3] [nM] | AD50 (Mus musculus) [mg/kg] | Control [4] [%] | Control [5] [%] | Control [6] [%] | Control [7] [%] | Control [8] [%] | Control [9] [%] | Control [10] [%] | Control [11] [%]
1 | C=C(C)C(=O)O[C@H]1CC[C@@]2(O)[C@H]3Cc4ccc(O)c5c4[C@@]2(CCN3CC2CC2)[C@H]1O5 | 22 | 6.8 | 100 | 20 | 0.02 |  |  |  |  |  |  |  | 
2 | C=C(C)C(=O)OC1CCC2(O)C3Cc4ccc(O)c5c4[C@@]2(CCN3CC2CC2)C1O5 (some centres undefined) | 39 | 1 | 100 | 5 | 0.02 |  |  |  |  |  |  |  | 
3 | O=C1CC[C@@]2(O)[C@H]3Cc4ccc(O)c5c4[C@@]2(CCN3CC2CC2)[C@H]1O5 [NALTREXONE] |  |  |  |  | 0.007 |  |  |  |  |  |  |  | 
4 | C=C(CO[C@@H]1CC[C@@]2(O)[C@H]3Cc4ccc(O)c5c4[C@@]2(CCN3CC2CC2)[C@H]1O5)C(=O)OC |  | 1.5 |  | 12 | 0.02 | 35 | 20 | 95 | 59 |  |  |  | 
5 | C=C(COC1CCC2(O)C3Cc4ccc(O)c5c4[C@@]2(CCN3CC2CC2)C1O5)C(=O)OC (some centres undefined) |  | 0.18 |  | 2.4 | 0.07 | 17 |  |  | 79 | 96 |  |  | 
6 | C=C1CC2(CCC3(O)[C@H]4Cc5ccc(O)c6c5[C@@]3(CCN4CC3CC3)C2O6)OC1=O (some centres undefined) |  | 1.8 |  | 6 |  |  |  |  |  |  | 50 | 16 | 85
